This assay in a line: DPPH free radical scavenging assay. The method in brief:
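Each well held test compound and DPPH (added as 150 µM solution, half the well volume), made up with methanol. Incubated 30 min at room temperature, then absorbance read at 517 nm. Percent inhibition was calculated from blank and sample absorbances. Ascorbic acid served as reference. Three independent experiments were run, each in triplicate.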
(Loss of DPPH colour is used to gauge radical scavenging.)

Take `O=C1O[C@H]([C@@H](O)CO)C(O)=C1O` [Vitamin C, Ascorbic acid]: the antioxidant activity turned out to be 95.1571 ± 0.057 µg/mL.
